Test results taken from ChEMBL document CHEMBL1125276 (J Med Chem, 1991).

How the values were obtained:
[1] = test system: L1210; test: Tested for the inhibition of L1210 cell proliferation.; format: functional, cell-based; details: Mus musculus
Outline: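 L1210 cells were grown in RPMI 1640 with 10% FCS, 2 mM L-glutamine and 10 mM HEPES (pH 7.4). Exponential-phase cells (10^5 cells/mL) were exposed for 24 h to 5 drug concentrations in triplicate, then pulsed 3 h with 0.5 µCi/mL [3H]thymidine. Cells were harvested onto filters and counted. IC50 is 50% inhibition of incorporation versus untreated cells, given as the mean of 2–5 independent experiments.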

[2] = test system: P388; test: Compound was tested for T/C range at optimal dose of 8.00 mg/kg for antitumor activity against P388 leukemia cells in mice.; format: functional, Mus musculus
[3] = test system: P388; test: Long-term survivors (LTS) for 60 days at optimal dose of 8.00 mg/kg for antitumor activity against P388 leukemia cells in 5 mice.; format: functional, Mus musculus
[4] = test system: P388; test: Compound was tested for T/C range at optimal dose of 1.5 mg/kg for antitumor activity against P388 leukemia cells in mice.; format: functional, Mus musculus
[5] = test system: P388; test: Long-term survivors (LTS) for 60 days at optimal dose of 1.5 mg/kg for antitumor activity against P388 leukemia cells in 6 mice.; format: functional, Mus musculus

Structure (SMILES)	IC50 [1] [nM]	T/C [2] [%]	LTS [3]	T/C [4] [%]	LTS [5]
CCOP(=O)(OCC)[C@H](Cc1ccccc1)NC(=O)[C@@]1(O)[C@H](O)[C@]2(CC)C=CCN3CC[C@@]4(c5cc([C@@]6(C(=O)OC)C[C@@H]7CN(CCc8c6[nH]c6ccccc86)C[C@](O)(CC)C7)c(OC)cc5N(C)[C@@H]14)[C@@H]32	9.64	229	0		
CCOP(=O)(OCC)C(CC(C)C)NC(=O)[C@@]1(O)[C@H](O)[C@]2(CC)C=CCN3CC[C@@]4(c5cc([C@@]6(C(=O)OC)C[C@@H]7CN(CCc8c6[nH]c6ccccc86)C[C@](O)(CC)C7)c(OC)cc5N(C)[C@@H]14)[C@@H]32 (mixture of isomers)	3.13			261	1
